ChEMBL document CHEMBL3734716, “Labdane and Clerodane Diterpenoids from Colophospermum mopane” (2015)
≈ marks a conversion by molar mass, not a printed value. Calls of active or inactive are those of the source. No cut-off for these calls is given here.

Legend:
[1] = tested on: Enterococcus faecalis; test: Antibacterial activity against Enterococcus faecalis ATCC 29212 after 24 hrs using p-iodonitrotetrazolium violet dye; assay type: functional; settings: ATCC 29212, 24 h
Method in brief: (§1)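 Broth microdilution MIC. Compounds reconstituted in acetone at a 5 mg/mL starting concentration, then serially doubling-diluted in sterile distilled water. Inoculum approx. 1 × 10^6 CFU/mL. Plates sealed and incubated at 37 °C for 24 h. Growth read after adding p-iodonitrotetrazolium violet (0.4 mg/mL); purple-pink means growth. MIC taken as lowest concentration with no growth. Ciprofloxacin positive control (0.01 mg/mL); acetone solvent and culture controls.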

[2] = tested on: Escherichia coli; test: Antibacterial activity against Escherichia coli ATCC 8739 after 24 hrs using p-iodonitrotetrazolium violet dye; assay type: functional; settings: ATCC 8739, 24 h; method in brief: as §1
[3] = tested on: Klebsiella pneumoniae; test: Antibacterial activity against Klebsiella pneumoniae ATCC 13883 after 24 hrs using p-iodonitrotetrazolium violet dye; assay type: functional; settings: ATCC 13883, 24 h; method in brief: as §1
[4] = tested on: Staphylococcus aureus; test: Antibacterial activity against Staphylococcus aureus ATCC 25923 after 24 hrs using p-iodonitrotetrazolium violet dye; assay type: functional; settings: ATCC 25923, 24 h; method in brief: as §1
[5] = species: Homo sapiens; test: Modulation of alpha1beta2gamma2S GABAA receptor (unknown origin) expressed in xenopus oocytes assessed as potentiation of GABA-induced chloride current by two-electrode voltage clamp method; assay type: cell-based

Row | Compound | MIC [1] [mg/L] | MIC [2] [mg/L] | MIC [3] [mg/L] | MIC [4] [mg/L] | Activity [5]
1 | C[C@H]1CC=C2[C@@H](CC[C@@H](O)C2(C)C)[C@]1(C)CCC1=CC(=O)OC1 | 62.5 (≈ 196 µM) | 125 (≈ 393 µM) | 62.5 (≈ 196 µM) | 93.7 (≈ 294 µM) | inactive
2 | C[C@@H]1CC[C@@]2(C)[C@H](CC[C@@H]3O[C@@]32C)[C@@]1(C)CCC1=CC(=O)OC1 |  |  |  |  | inactive
3 | C[C@H]1CC[C@H]2C(C)(C)CCC[C@]2(C)[C@@]12CC[C@](C)(CC(=O)O)O2 | 125 (≈ 388 µM) | 125 (≈ 388 µM) | 46.9 (≈ 145 µM) | 62.5 (≈ 194 µM) | inactive
4 | C/C(=C\C(=O)O)CC[C@@]1(C)[C@H](C)CC[C@@]2(C)C(CO)=CCC[C@H]12 (relative stereo) | 125 (≈ 390 µM) | 125 (≈ 390 µM) | 93.8 (≈ 293 µM) | 62.5 (≈ 195 µM) | inactive
5 | C/C(=C\C(=O)O)CC[C@]1(C)[C@@H](C)CC[C@@]2(C)C(CO)=CCC[C@@H]12 | 62.5 (≈ 195 µM) | 125 (≈ 390 µM) | 625 (≈ 1950 µM) | 62.5 (≈ 195 µM) | inactive
6 | CC1=CCC[C@H]2[C@](C)(CC/C(C)=C/C(=O)O)[C@@H](C)CC[C@@]12C | 31.3 (≈ 103 µM) | 15.6 (≈ 51.2 µM) | 93.8 (≈ 308 µM) | 15.6 (≈ 51.2 µM) | inactive
7 | O=C(O)c1cn(C2CC2)c2cc(N3CCNCC3)c(F)cc2c1=O [CIPROFLOXACIN] | 0.156 (≈ 0.471 µM) | 0.156 (≈ 0.471 µM) | 0.078 (≈ 0.235 µM) | 0.156 (≈ 0.471 µM) | 
8 | C/C(=C\C(=O)O)CC[C@]1(C)[C@@H](C)CC[C@]2(C)[C@H]1CC[C@H]1O[C@]12C | 62.5 (≈ 195 µM) | > 250 | 62.5 (≈ 195 µM) | 62.5 (≈ 195 µM) | inactive
9 | CC(=O)O[C@@H]1CC[C@@]2(C)[C@@H](CC[C@H](C)[C@]23CC[C@](C)(CC(=O)O)O3)C1(C)C | 62.5 (≈ 164 µM) | 125 (≈ 328 µM) | 62.5 (≈ 164 µM) | 125 (≈ 328 µM) | inactive
10 | C[C@H]1CC[C@H]2C(C)(C)[C@H](O)CC[C@]2(C)[C@@]12CC[C@@](C)(CCO)O2 | 125 (≈ 385 µM) | 125 (≈ 385 µM) | 62.5 (≈ 193 µM) | 93.7 (≈ 289 µM) | inactive
11 | C[C@H]1CC[C@H]2C(C)(C)CCC[C@]2(C)[C@@]1(O)CCC1=CC(=O)OC1 | 125 (≈ 390 µM) | 250 (≈ 780 µM) | 62.5 (≈ 195 µM) | 125 (≈ 390 µM) | inactive
12 | C[C@H]1CC[C@H]2C(C)(C)[C@H](O)CC[C@]2(C)[C@@]12CC[C@](C)(CC(=O)O)O2 | 62.5 (≈ 185 µM) | 125 (≈ 369 µM) | 62.5 (≈ 185 µM) | 125 (≈ 369 µM) | inactive
